Key:
Assay type in all cases: functional
[1] = tested on: Coptotermes formosanus; assay: Antifeedant activity against Coptotermes formosanus placed on 0.5 % wt/wt compound treated filter paper assessed as filter paper consumption measured 21 days post compound exposure (reference value: 23.6 +/- 13.6 mg)
[2] = tested on: Coptotermes formosanus; assay: Termiticidal activity against Coptotermes formosanus placed on 0.5 % wt/wt compound treated filter paper assessed as termite mortality measured 3 days post compound exposure
Method in brief: (§1)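 Treated filter paper disks moistened with 100 µL water; 20 C. formosanus workers (third instar or greater) plus 1 soldier per dish from field colonies kept on spruce, ca. 100% RH, 26.6 °C. Daily mortality scored for 3 weeks; cumulative percent mortality from four replicates, each a different colony; water-only controls; ANOVA, protected Fisher LSD (P < 0.05) after arcsine square-root transform.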

[3] = tested on: Coptotermes formosanus; assay: Termiticidal activity against Coptotermes formosanus placed on 0.5 % wt/wt compound treated filter paper assessed as termite mortality measured 21 days post compound exposure; method in brief: as §1
[4] = tested on: Coptotermes formosanus; assay: Termiticidal activity against Coptotermes formosanus placed on 0.5 % wt/wt compound treated filter paper assessed as termite mortality measured 11 days post compound exposure; method in brief: as §1
[5] = tested on: Coptotermes formosanus; assay: Antifeedant activity against Coptotermes formosanus placed on 1 % wt/wt compound treated filter paper assessed as filter paper consumption measured 21 days post compound exposure (reference value: 44 +/- 1.1 mg)
[6] = tested on: Coptotermes formosanus; assay: Termiticidal activity against Coptotermes formosanus placed on 1 % wt/wt compound treated filter paper assessed as termite mortality measured 3 days post compound exposure
[7] = tested on: Coptotermes formosanus; assay: Termiticidal activity against Coptotermes formosanus placed on 1 % wt/wt compound treated filter paper assessed as termite mortality measured 21 days post compound exposure
[8] = tested on: Coptotermes formosanus; assay: Termiticidal activity against Coptotermes formosanus placed on 1 % wt/wt compound treated filter paper assessed as termite mortality measured 11 days post compound exposure
[9] = tested on: Coptotermes formosanus; assay: Antifeedant activity against Coptotermes formosanus placed on 1 % wt/wt compound treated filter paper assessed as filter paper consumption measured 21 days post compound exposure (reference value: 85 +/- 15.1 mg)
[10] = tested on: Coptotermes formosanus; assay: Antifeedant activity against Coptotermes formosanus placed on 1 % wt/wt compound treated filter paper assessed as filter paper consumption measured 21 days post compound exposure (reference value: 42.4 +/- 4.3 mg)

COC1=C(OC)C(=O)C(Cl)=C(Cl)C1=O
Activity [1]: 19.3 mg
mortality [2]: 2.5%
mortality [3]: 30%
mortality [4]: 8.8%

CC1=C(Br)C(=O)C(Br)=C(Cl)C1=O
Activity [1]: 26.1 mg
mortality [2]: 2.5%
mortality [3]: 31.3%
mortality [4]: 22.5%

CNC1=C(Cl)C(=O)C(NC)=C(Cl)C1=O
Activity [5]: 7.8 mg
mortality [6]: 8.8%
mortality [7]: 100%
mortality [8]: 90%

COC1=C(Cl)C(=O)C(Cl)=C(OC)C1=O
Activity [5]: 37.8 mg
mortality [6]: 0%
mortality [7]: 2.5%
mortality [8]: 0%

COc1cccc(NC2=C(Cl)C(=O)C(Nc3cccc(OC)c3)=C(Cl)C2=O)c1
Activity [5]: 34.9 mg
mortality [6]: 0%
mortality [7]: 33.8%
mortality [8]: 1.3%

O=C1C(Cl)=C(Nc2cccc([N+](=O)[O-])c2)C(=O)C(Cl)=C1Nc1cccc([N+](=O)[O-])c1
Activity [5]: 18.3 mg
mortality [6]: 0%
mortality [7]: 90%
mortality [8]: 75%

Cc1ccc(NC2=C(Cl)C(=O)C(Nc3ccc(C)cc3)=C(Cl)C2=O)cc1
Activity [5]: 19.1 mg
mortality [6]: 6.3%
mortality [7]: 88.8%
mortality [8]: 52.5%

COc1ccc(NC2=C(Cl)C(=O)C(Nc3ccc(OC)cc3)=C(Cl)C2=O)cc1
Activity [5]: 39.8 mg
mortality [6]: 1.3%
mortality [7]: 57.5%
mortality [8]: 3.8%

COc1ccccc1NC1=C(Cl)C(=O)C(Nc2ccccc2OC)=C(Cl)C1=O
Activity [5]: 40.1 mg
mortality [6]: 1.3%
mortality [7]: 2.5%
mortality [8]: 0%

O=C1C(Cl)=C(Nc2ccc(Cl)cc2)C(=O)C(Cl)=C1Nc1ccc(Cl)cc1
Activity [5]: 22.7 mg
mortality [6]: 10%
mortality [7]: 86.3%
mortality [8]: 62.5%

O=C1C(Cl)=C(Nc2ccccc2)C(=O)C(Cl)=C1Nc1ccccc1
Activity [5]: 36.3 mg
mortality [6]: 0%
mortality [7]: 60%
mortality [8]: 40%

Cc1ccc(C2=CC(=O)C=CC2=O)cc1
mortality [6]: 5%
Activity [9]: 43.2 mg
mortality [7]: 38.3%
mortality [8]: 16.7%

COC1=CC(=O)C(c2ccccc2)=CC1=O
mortality [6]: 3.3%
Activity [10]: 35.8 mg
mortality [7]: 31.7%
mortality [8]: 6.7%

COC1=CC(=O)C(C[P+](c2ccccc2)(c2ccccc2)c2ccccc2)=CC1=O.[Cl-]
mortality [6]: 13.3%
Activity [10]: 5.3 mg
mortality [7]: 98.3%
mortality [8]: 60%

CC(C)(C)C1=CC(=O)C=CC1=O
mortality [6]: 13.3%
Activity [9]: 60.4 mg
mortality [7]: 28.3%
mortality [8]: 18.3%

CC1=CC(=O)C(C(C)(C)C)=CC1=O
mortality [6]: 5%
Activity [9]: 68.3 mg
mortality [7]: 26.7%
mortality [8]: 21.7%
